pIC50: −log10 of the molar value.

Series [1] is described as follows: Cytotoxicity against human PC3 cells measured at 72 hrs post dose by Celltiter-Glo luminescent cell viability assay. To be noted: PC-3, 72 h. The format is functional, cell-based. A digest of the protocol:
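PC3 cells (ATCC; DMEM GlutaMAX high glucose, 10% heat-inactivated FBS, pen/strep, 37 °C, 5% CO2) seeded 10,000/well, adhered overnight, then exposed 0–1000 µM for 24, 48, 72 h. Viability by CellTiter-Glo ATP luminescence after 30 min room-temperature equilibration. Vehicle controls at 0.1–0.001% DMSO. Quadruplicate wells, 3 independent experiments (n = 12). Normalised to control; IC50 from curve fit.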

The nature of series [2]: Drug uptake in human PC3 cells measured after 90 mins by MALDI-TOF-MS analysis. It counts as ADME, cell-based. To be noted: pc-3, 1.5 h. A digest of the protocol: (§1)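 Trypsinised PC3 cells washed in PBS, resuspended in low-K+ HEPES buffer pH 7.4, 0.5×10^6 cells incubated with compound at 5 µM final, 37 °C, 0–120 min. Cells washed in cold PBS, lysed in cold water, lysate spiked with tetraphenylphosphonium bromide internal standard, α-CHCA matrix, positive-ion MALDI-TOF-MS. Amount from calibration curve built in PC3 lysate; triplicate analyses, three independent experiments.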

Series [3] in a line: Aqueous solubility of the compound. It counts as physicochemical. To be noted: buffer.
The nature of series [4]: Drug uptake in human PC3 cells measured after 10 mins by MALDI-TOF-MS analysis. The format is ADME, cell-based. To be noted: pc-3, 10 min. An outline of the steps: as §1
The nature of series [5]: Drug uptake in human PC3 cells measured after 30 mins by MALDI-TOF-MS analysis. The format is ADME, cell-based. To be noted: pc-3, 0.5 h. An outline of the steps: as §1
Series [6] in a line: Drug uptake in rat C6 cells at 10 uM measured after 10 to 90 mins by MALDI-TOF-MS analysis relative to tetraphenylphosphonium cation. It counts as ADME, cell-based. To be noted: c6, 10 µM.

On to `Cc1ccc(-c2nc([P+](c3ccccc3)(c3ccccc3)c3ccccc3)c[se]2)cc1`, for which the negative logarithm of the IC50 (pIC50) in series [1] was 6.40.

For the molecule `C/C(N)=C/[P+](c1ccccc1)(c1ccccc1)c1ccccc1`, in series [1], the pIC50 is 5.10.

Take `CC(=O)SCCC[P+](c1ccc(F)cc1)(c1ccc(F)cc1)c1ccc(F)cc1.[Br-]`: the Drug uptake entry in series [2] is on record as “Active”. Further, the negative logarithm of the IC50 (pIC50) in series [1] is 3.60. Further, the solubility entry in series [3] was “Soluble”.

Consider `CC(=O)SCCC[P+](c1ccccc1)(c1ccccc1)c1ccccc1.[Br-]`, for which the Drug uptake result in series [4] and in series [5] was “Active” in each case. Moreover, the pIC50 in series [1] was 4.17. Also, the solubility result in series [3] was “Soluble”.

`Fc1ccc([P+](c2ccccc2)(c2ccccc2)c2ccccc2)cc1` [BFPET]: in series [6], the Drug uptake is listed as 80%.

Broadly, the pIC50 is −log10 of the IC50, conventionally taken in molar units. High values mean a low IC50, low ones a high IC50.

Values taken from ChEMBL document CHEMBL3877270, “Biological and structural studies of phosphonium 'masked thiolate' compounds” (Eur J Med Chem, 2017).
